From ChEMBL document CHEMBL3865845 (J Med Chem, 2016)
The source made the active and inactive calls. The calls are words filed in the database; no cut-off is given here.

Tests used:
[1] = test system: Human immunodeficiency virus 1; assay: Antiviral activity against wild type HIV1 NL4-3 infected in human MT4 cells by p24 ELISA; format: functional, cell-based; conditions: Human immunodeficiency virus 1, NL4-3, MT4
Outline: (§1)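 Replication-inhibition IC50 values in MT-4 cells, each from three separate experiments.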

[2] = test system: Human immunodeficiency virus 1; assay: Resistance index, ratio of IC50 for bevirimat-resistant HIV1 NL4-3 harboring GagV370A mutant infected in human MT4 cells to IC50 for wild type HIV1 NL4-3 infected in human MT4 cells; format: functional
[3] = Cytotoxicity against human MT4 cells assessed as reduction in cell viability after 2 days by CytoTox-Glo assay; format: toxicity, cell-based; conditions: mt4, 48 h
[4] = test system: Human immunodeficiency virus 1; assay: Potency index, ratio of IC50 for Bevirimat to IC50 for test compound for antiviral activity against bevirimat-resistant HIV1 NL4-3 harboring GagV370A mutant infected in human MT4 cells by p24 ELISA; format: functional
[5] = test system: Human immunodeficiency virus 1; assay: Antiviral activity against bevirimat-resistant HIV1 NL4-3 harboring GagV370A mutant infected in human MT4 cells by p24 ELISA; format: functional, cell-based; conditions: Human immunodeficiency virus 1, NL4-3, MT4; outline: as §1
[6] = Half life in human liver microsomes at 1 uM in presence of NADPH by LC/MS/MS analysis; format: ADME
[7] = test system: Human immunodeficiency virus 1; assay: Antiinfective activity against wild type HIV1 NL4-3 assessed as inhibition of viral infection by measuring viral infection level in human TZM-bl cells at 2 uM after 48 hrs by luciferase reporter gene assay (reference value: 100%); format: functional; design: scale not given: the % may be the effect or the level left
Outline: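 NL4-3 infection of TZM-bl cells with each compound at 2 µM, read by luminescence. Infection without compound served as control. % control infection = 100 × RLU(compound)/RLU(control).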

[8] = Inhibition of HIV1 integrase activity assessed as suppression of viral replication in human MT2 cells; format: cell-based; conditions: Human immunodeficiency virus 1, MT2
[9] = Inhibition of HIV1 integrase activity assessed as suppression of viral replication in human H9 cells; format: cell-based; conditions: Human immunodeficiency virus 1, H9
[10] = Elimination half life in healthy humans; format: ADME; conditions: human, in vivo; read-out: beta t1/2
[11] = test system: Human immunodeficiency virus 1; assay: Potency index, ratio of IC50 for Bevirimat to IC50 for test compound for antiviral activity against wild type HIV1 NL4-3 infected in human MT4 cells by p24 ELISA; format: functional
[12] = Selectivity index, ratio of CC50 for human MT4 cells to IC50 for wild type HIV1 NL4-3 infected in human MT4 cells; format: functional
Outline: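 Index is CC50 (cytotoxicity in MT-4 cells) divided by IC50 (inhibition of HIV-1/NL4-3 replication in MT-4 lymphocytes). Values are from three separate experiments. A ratio below 5 was scored as no selective anti-HIV activity.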

[13] = test system: COS; assay: Inhibition of wild type HIV1 NL4-3 Env-mediated cell-cell fusion between viral envelope expressing virus-infected African green monkey COS cells to human TZM-bl cells incubated overnight by luciferase reporter gene assay; format: cell-based; conditions: Human immunodeficiency virus 1

SMILES	IC50 [1] [nM]	CC50 [3] [nM]	other results
C=C(C)[C@@H]1CC[C@]2(C(=O)N3CCN(C(=O)/C=C/c4ccc5c(c4)OCO5)CC3)CC[C@]3(C)[C@H](CC[C@@H]4[C@@]5(C)CC[C@H](O)C(C)(C)[C@@H]5CC[C@]43C)[C@@H]12	> 1000	–	–
C=C(C)[C@@H]1CC[C@]2(C(=O)N3CCN(C(=O)/C=C/c4ccc(OC)c(OC)c4)CC3)CC[C@]3(C)[C@H](CC[C@@H]4[C@@]5(C)CC[C@H](O)C(C)(C)[C@@H]5CC[C@]43C)[C@@H]12	> 1000	–	–
C=C(C)[C@@H]1CC[C@]2(C(=O)N3CCN(C(=O)/C=C/c4ccc(OC)c(OC)c4)CC3)CC[C@]3(C)[C@H](CC[C@@H]4[C@@]5(C)CC[C@H](OC(=O)CC(C)(C)C(=O)O)C(C)(C)[C@@H]5CC[C@]43C)[C@@H]12	29	> 4500	Ratio IC50 [2]: 102.41; Ratio IC50 [4]: 1.39 - 51.4; IC50 [5]: 2970 nM
C=C(C)[C@@H]1CC[C@]2(C(=O)N3CCN(CCCCC(=O)N4CCN(C(=O)/C=C/c5ccc6c(c5)OCO6)CC4)CC3)CC[C@]3(C)[C@H](CC[C@@H]4[C@@]5(C)CC[C@H](OC(=O)CC(C)(C)C(=O)O)C(C)(C)[C@@H]5CC[C@]43C)[C@@H]12	12	> 4500	Ratio IC50 [2]: 460.83; Ratio IC50 [4]: 1.39 - 51.4; IC50 [5]: 5530 nM
C=C(C)[C@@H]1CC[C@]2(C(=O)O)CC[C@]3(C)[C@H](CC[C@@H]4[C@@]5(C)CC[C@H](OC(=O)CC(C)(C)C(=O)O)C(C)(C)[C@@H]5CC[C@]43C)[C@@H]12 [BEVIRIMAT]	65	> 4500	t1/2 [6]: 0.9 h; Activity [7]: 98%; IC50 [5]: 7710 nM
O=C(/C=C/c1ccc(O)c(O)c1)O[C@@H]1C[C@](O)(C(=O)O)C[C@@H](OC(=O)/C=C/c2ccc(O)c(O)c2)[C@H]1O	–	–	IC50 [8]: 1900 nM
C=C(C)[C@@H]1CC[C@]2(C(=O)N3CCN(C(=O)/C=C/c4ccc(O)c(O)c4)CC3)CC[C@]3(C)[C@H](CC[C@@H]4[C@@]5(C)CC[C@H](OC(=O)CC(C)(C)C(=O)O)C(C)(C)[C@@H]5CC[C@]43C)[C@@H]12	28	> 4500	Ratio IC50 [2]: 78.93; IC50 [5]: 2210 nM
O=C(/C=C/c1ccc(O)c2c1[C@H](C(=O)O)[C@@H](c1ccc(O)c(O)c1)O2)O[C@H](Cc1ccc(O)c(O)c1)C(=O)O [LITHOSPERMIC ACID]	–	–	IC50 [9]: 2000 nM
C=C(C)[C@@H]1CC[C@]2(C(=O)N3CCN(C(=O)/C=C/c4ccc5c(c4)OCO5)CC3)CC[C@]3(C)[C@H](CC[C@@H]4[C@@]5(C)CC[C@H](OC(=O)CC(C)(C)C(=O)O)C(C)(C)[C@@H]5CC[C@]43C)[C@@H]12	19	> 4500	half-life [10]: 56.3 to 69.5 h; t1/2 [6]: 2.13 h; Ratio IC50 [2]: 7.89 - 7.9; Activity [7]: 99%; Ratio IC50 [4]: 51; Ratio IC50 [11]: 3; IC50 [5]: 150 nM
O=C(O)/C=C/c1ccc(O)c(O)c1 [CAFFEIC ACID]	> 1000	–	Ratio CC50/IC50 [12]: <5
O=C(/C=C/c1ccc(O)c(O)c1)O[C@H](C(=O)O)[C@H](OC(=O)/C=C/c1ccc(O)c(O)c1)C(=O)O [CHICORIC ACID]	–	–	IC50 [8]: 4200 nM
C=C(C)[C@@H]1CC[C@]2(C(=O)N3CCN(C(=O)/C=C/c4ccc(OCOC)c(OCOC)c4)CC3)CC[C@]3(C)[C@H](CC[C@@H]4[C@@]5(C)CC[C@H](O)C(C)(C)[C@@H]5CC[C@]43C)[C@@H]12	> 1000	–	–
O=C(/C=C/c1ccc2c(c1)OCO2)N1CCNCC1	> 90000	> 90000	–
C=C(C)[C@@H]1CC[C@]2(C(=O)N3CCN(CCCCC(=O)N4CCN(C(=O)/C=C/c5ccc6c(c5)OCO6)CC4)CC3)CC[C@]3(C)[C@H](CC[C@@H]4[C@@]5(C)CC[C@H](O)C(C)(C)[C@@H]5CC[C@]43C)[C@@H]12	> 1000	–	–
C=C(C)[C@@H]1CC[C@]2(C(=O)N3CCNCC3)CC[C@]3(C)[C@H](CC[C@@H]4[C@@]5(C)CC[C@H](OC(=O)CC(C)(C)C(=O)O)C(C)(C)[C@@H]5CC[C@]43C)[C@@H]12	490	> 1500	–
C=C(C)[C@@H]1CC[C@]2(C(=O)N3CCN(C(=O)/C=C/c4ccc(OCOC)c(OCOC)c4)CC3)CC[C@]3(C)[C@H](CC[C@@H]4[C@@]5(C)CC[C@H](OC(=O)CC(C)(C)C(=O)O)C(C)(C)[C@@H]5CC[C@]43C)[C@@H]12	50	> 4500	–
O=C(O)/C=C/c1ccc2c(c1)OCO2	> 90000	> 90000	–
C=C(C)[C@@H]1CC[C@]2(C(=O)NCCCCCCCNC(C)=O)CC[C@]3(C)[C@H](CC[C@@H]4[C@@]5(C)CC[C@H](O)C(C)(C)[C@@H]5CC[C@]43C)[C@@H]12	–	–	inhibition [13]: Active
